# Results: ChEMBL document CHEMBL1221342, “Synthesis and in vitro antitumor activity of new 4,5-dihydropyrazole derivatives” (Bioorg Med Chem, 2010)
# How the values were obtained:
# CCRF-CEM = experiment: Growth inhibition of human CCRF-CEM cells after 48 hrs by SRB assay; assay type: functional
# Method in brief: (§1)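 NCI 60-cell-line screen. Cells grown in RPMI1640 with 5% fetal calf serum and 2 mM L-glutamine, with inoculum density set by cell line. Preincubated 24 h, then given compound in DMSO at 10^-4 to 10^-8 M (five 10-fold steps) for 48 h continuous exposure. Growth measured by SRB protein assay. GI50, TGI and LC50 reported as –log molar.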
# K562 = experiment: Growth inhibition of human K562 cells after 48 hrs by SRB assay; assay type: functional; details: K562, 48 h; method in brief: as §1
# MOLT-4 = experiment: Growth inhibition of human MOLT4 cells after 48 hrs by SRB assay; assay type: functional; details: MOLT-4, 48 h; method in brief: as §1
# [1] = Growth inhibition of human […] cells after 48 hrs by SRB assay; assay type: functional; method in brief: as §1
# HOP-62 = experiment: Growth inhibition of human HOP62 cells after 48 hrs by SRB assay; assay type: functional; details: HOP-62, 48 h; method in brief: as §1
# NCI-H322M = experiment: Growth inhibition of human NCI-H322M cells after 48 hrs by SRB assay; assay type: functional; method in brief: as §1
# NCI-H460 [2] = experiment: Growth inhibition of human NCI-H460 cells after 48 hrs by SRB assay; assay type: functional; details: NCI-H460, 48 h; method in brief: as §1
# NCI-H522 = experiment: Growth inhibition of human NCI-H522 cells after 48 hrs by SRB assay; assay type: functional; details: NCI-H522, 48 h; method in brief: as §1
# HCC 2998 = experiment: Growth inhibition of human HCC2998 cells after 48 hrs by SRB assay; assay type: functional; details: HCC 2998, 48 h; method in brief: as §1
# HCT-116 = experiment: Growth inhibition of human HCT116 cells after 48 hrs by SRB assay; assay type: functional; details: HCT-116, 48 h; method in brief: as §1
# HCT-15 = experiment: Growth inhibition of human HCT15 cells after 48 hrs by SRB assay; assay type: functional; details: HCT-15, 48 h; method in brief: as §1
# KM12 = experiment: Growth inhibition of human KM12 cells after 48 hrs by SRB assay; assay type: functional; details: KM12, 48 h; method in brief: as §1
# SW-620 = experiment: Growth inhibition of human SW620 cells after 48 hrs by SRB assay; assay type: functional; details: SW-620, 48 h; method in brief: as §1
# SF-268 = experiment: Growth inhibition of human SF268 cells after 48 hrs by SRB assay; assay type: functional; details: SF-268, 48 h; method in brief: as §1
# SF-539 = experiment: Growth inhibition of human SF539 cells after 48 hrs by SRB assay; assay type: functional; details: SF-539, 48 h; method in brief: as §1
# U-251 = experiment: Growth inhibition of human U251 cells after 48 hrs by SRB assay; assay type: functional; details: U-251, 48 h; method in brief: as §1
# M14 = experiment: Growth inhibition of human M14 cells after 48 hrs by SRB assay; assay type: functional; details: M14, 48 h; method in brief: as §1
# SK-MEL-2 = experiment: Growth inhibition of human SK-MEL-2 cells after 48 hrs by SRB assay; assay type: functional; details: SK-MEL-2, 48 h; method in brief: as §1
# MDA-MB-435 = experiment: Growth inhibition of human MDA-MB-435 cells after 48 hrs by SRB assay; assay type: functional; details: MDA-MB-435, 48 h; method in brief: as §1
# SK-MEL-5 = experiment: Growth inhibition of human SK-MEL-5 cells after 48 hrs by SRB assay; assay type: functional; details: SK-MEL-5, 48 h; method in brief: as §1
# UACC-62 = experiment: Growth inhibition of human UACC62 cells after 48 hrs by SRB assay; assay type: functional; details: UACC-62, 48 h; method in brief: as §1
# OVCAR-3 = experiment: Growth inhibition of human OVCAR-3 cells after 48 hrs by SRB assay; assay type: functional; details: OVCAR-3, 48 h; method in brief: as §1
# OVCAR-4 = experiment: Growth inhibition of human OVCAR4 cells after 48 hrs by SRB assay; assay type: functional; details: OVCAR-4, 48 h; method in brief: as §1
# OVCAR-8 = experiment: Growth inhibition of human OVCAR8 cells after 48 hrs by SRB assay; assay type: functional; details: OVCAR-8, 48 h; method in brief: as §1
# NCI/ADR-RES = experiment: Growth inhibition of human NCI/ADR-RES cells after 48 hrs by SRB assay; assay type: functional; method in brief: as §1
# SK-OV-3 = experiment: Growth inhibition of human SKOV3 cells after 48 hrs by SRB assay; assay type: functional; details: SK-OV-3, 48 h; method in brief: as §1
# 786-0 = experiment: Growth inhibition of human 786-0 cells after 48 hrs by SRB assay; assay type: functional; details: 786-0, 48 h; method in brief: as §1
# A498 = experiment: Growth inhibition of human A498 cells after 48 hrs by SRB assay; assay type: functional; details: A498, 48 h; method in brief: as §1
# CAKI-1 = experiment: Growth inhibition of human Caki1 cells after 48 hrs by SRB assay; assay type: functional; details: CAKI-1, 48 h; method in brief: as §1
# RXF 393 = experiment: Growth inhibition of human RXF393 cells after 48 hrs by SRB assay; assay type: functional; details: RXF 393, 48 h; method in brief: as §1
# TK-10 = experiment: Growth inhibition of human TK10 cells after 48 hrs by SRB assay; assay type: functional; details: TK-10, 48 h; method in brief: as §1
# PC-3 = experiment: Growth inhibition of human PC3 cells after 48 hrs by SRB assay; assay type: functional; details: PC-3, 48 h; method in brief: as §1
# DU-145 = experiment: Growth inhibition of human DU145 cells after 48 hrs by SRB assay; assay type: functional; details: DU-145, 48 h; method in brief: as §1
# BT-549 = experiment: Growth inhibition of human BT549 cells after 48 hrs by SRB assay; assay type: functional; details: BT-549, 48 h; method in brief: as §1
# T47D = experiment: Growth inhibition of human T47D cells after 48 hrs by SRB assay; assay type: functional; method in brief: as §1
# MDA-MB-468 = experiment: Growth inhibition of human MDA-MB-468 cells after 48 hrs by SRB assay; assay type: functional; details: MDA-MB-468, 48 h; method in brief: as §1
# NCI-H460 [3] = experiment: Cytotoxicity against human NCI-H460 cells after 72 hrs by SRB assay; assay type: functional, cell-based; details: NCI-H460, 72 h
# Method in brief: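 NCI-H460 (ATCC) cells seeded in 96-well plates in growth medium. Scalar drug concentrations added 24 h after plating, then 72 h exposure. Surviving cells stained with sulforhodamine B, OD read at 570 nm. IC50 (50% growth inhibition) fitted from dose–response curves. Mean ± SE of at least three independent experiments.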
structure (smiles),measurement,setting,value
COc1cc(C2CC(c3ccc(N(C)C)cc3)=NN2C(C)=O)cc(OC)c1OC (configuration not stated),GI50,CCRF-CEM,2.51 µM
same,TGI,CCRF-CEM; read-out: pTGI (converted),> 100 µM
same,GI50,K562,1.58 µM
same,TGI,K562; read-out: pTGI (converted),> 100 µM
same,GI50,MOLT-4,3.16 µM
same,TGI,MOLT-4; read-out: pTGI (converted),> 100 µM
same,GI50,[1],3.16 µM
same,TGI,[1]; read-out: pTGI (converted),15.8 µM
same,GI50,HOP-62,0.794 µM
same,TGI,HOP-62; read-out: pTGI (converted),> 100 µM
same,GI50,NCI-H322M,3.98 µM
same,TGI,NCI-H322M; read-out: pTGI (converted),63.1 µM
same,GI50,NCI-H460 [2],0.631 µM
same,TGI,NCI-H460 [2]; read-out: pTGI (converted),> 100 µM
same,GI50,NCI-H522,0.631 µM
same,TGI,NCI-H522; read-out: pTGI (converted),7.94 µM
same,GI50,HCC 2998,1.26 µM
same,TGI,HCC 2998; read-out: pTGI (converted),20 µM
same,GI50,HCT-116,0.501 µM
same,TGI,HCT-116; read-out: pTGI (converted),20 µM
same,GI50,HCT-15,0.631 µM
same,GI50,KM12,0.794 µM
same,TGI,KM12; read-out: pTGI (converted),31.6 µM
same,GI50,SW-620,0.501 µM
same,TGI,SW-620; read-out: pTGI (converted),> 100 µM
same,GI50,SF-268,2.51 µM
same,TGI,SF-268; read-out: pTGI (converted),> 100 µM
same,GI50,SF-539,1 µM
same,TGI,SF-539; read-out: pTGI (converted),5.01 µM
same,GI50,U-251,0.631 µM
same,TGI,U-251; read-out: pTGI (converted),> 100 µM
same,GI50,M14,0.501 µM
same,TGI,M14; read-out: pTGI (converted),2.51 µM
same,GI50,SK-MEL-2,7.94 µM
same,TGI,SK-MEL-2; read-out: pTGI (converted),> 100 µM
same,GI50,MDA-MB-435,0.2 µM
same,TGI,MDA-MB-435; read-out: pTGI (converted),0.631 µM
same,GI50,SK-MEL-5,0.631 µM
same,TGI,SK-MEL-5; read-out: pTGI (converted),12.6 µM
same,GI50,UACC-62,0.631 µM
same,TGI,UACC-62; read-out: pTGI (converted),> 100 µM
same,GI50,OVCAR-3,0.251 µM
same,TGI,OVCAR-3; read-out: pTGI (converted),1 µM
same,GI50,OVCAR-4,3.98 µM
same,TGI,OVCAR-4; read-out: pTGI (converted),> 100 µM
same,GI50,OVCAR-8,5.01 µM
same,TGI,OVCAR-8; read-out: pTGI (converted),> 100 µM
same,GI50,NCI/ADR-RES,0.316 µM
same,TGI,NCI/ADR-RES; read-out: pTGI (converted),1.26 µM
same,GI50,SK-OV-3,3.98 µM
same,TGI,SK-OV-3; read-out: pTGI (converted),> 100 µM
same,GI50,786-0,1.26 µM
same,TGI,786-0; read-out: pTGI (converted),63.1 µM
same,GI50,A498,2.51 µM
same,TGI,A498; read-out: pTGI (converted),20 µM
same,GI50,CAKI-1,0.501 µM
same,TGI,CAKI-1; read-out: pTGI (converted),> 100 µM
same,GI50,RXF 393,1.58 µM
same,TGI,RXF 393; read-out: pTGI (converted),5.01 µM
same,GI50,TK-10,12.6 µM
same,TGI,TK-10; read-out: pTGI (converted),> 100 µM
same,GI50,PC-3,0.501 µM
same,TGI,PC-3; read-out: pTGI (converted),> 100 µM
same,GI50,DU-145,2 µM
same,TGI,DU-145; read-out: pTGI (converted),12.6 µM
same,GI50,BT-549,2.51 µM
same,TGI,BT-549; read-out: pTGI (converted),> 100 µM
same,GI50,T47D,6.31 µM
same,TGI,T47D; read-out: pTGI (converted),> 100 µM
same,GI50,MDA-MB-468,1.58 µM
same,TGI,MDA-MB-468; read-out: pTGI (converted),> 100 µM
same,IC50,NCI-H460 [3],1.8 µM
